How the values were obtained:
[1] = molecular target: T1, Bombesin receptor subtype-3 (Rattus norvegicus, UniProt Q8K418); assay: Agonist activity at rat BRS3 expressed in HEK293AEQ cells after 10 mins by aequorin bioluminescence assay; type: functional, cell-based
T1 sequence (Q8K418 whole entry): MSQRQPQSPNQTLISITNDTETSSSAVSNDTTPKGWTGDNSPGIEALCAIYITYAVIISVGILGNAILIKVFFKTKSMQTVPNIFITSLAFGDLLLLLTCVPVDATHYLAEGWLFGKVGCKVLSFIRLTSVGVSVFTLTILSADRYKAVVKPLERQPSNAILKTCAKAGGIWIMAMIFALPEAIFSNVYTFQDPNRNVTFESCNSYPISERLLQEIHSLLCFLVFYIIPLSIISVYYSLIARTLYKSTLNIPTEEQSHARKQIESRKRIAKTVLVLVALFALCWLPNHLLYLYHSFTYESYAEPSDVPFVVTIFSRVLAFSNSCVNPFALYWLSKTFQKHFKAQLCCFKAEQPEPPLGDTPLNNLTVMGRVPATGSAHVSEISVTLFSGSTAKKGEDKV

[2] = molecular target: T2, Bombesin receptor subtype-3 (Rattus norvegicus) (UniProt Q8K418); assay: Agonist activity at rat BRS3 expressed in HEK293AEQ cells after 10 mins by aequorin bioluminescence assay relative to dY-peptide; type: functional, cell-based; design: concentration or dose not given beside the values
T2 sequence (whole entry): T1 sequence (Q8K418 whole entry)

[3] = molecular target: T3, Bombesin receptor subtype-3 (Homo sapiens, UniProt P32247); assay: Agonist activity at human BRS3 expressed in HEK293AEQ cells after 10 mins by aequorin bioluminescence assay; type: functional, cell-based
T3 sequence (P32247 whole entry): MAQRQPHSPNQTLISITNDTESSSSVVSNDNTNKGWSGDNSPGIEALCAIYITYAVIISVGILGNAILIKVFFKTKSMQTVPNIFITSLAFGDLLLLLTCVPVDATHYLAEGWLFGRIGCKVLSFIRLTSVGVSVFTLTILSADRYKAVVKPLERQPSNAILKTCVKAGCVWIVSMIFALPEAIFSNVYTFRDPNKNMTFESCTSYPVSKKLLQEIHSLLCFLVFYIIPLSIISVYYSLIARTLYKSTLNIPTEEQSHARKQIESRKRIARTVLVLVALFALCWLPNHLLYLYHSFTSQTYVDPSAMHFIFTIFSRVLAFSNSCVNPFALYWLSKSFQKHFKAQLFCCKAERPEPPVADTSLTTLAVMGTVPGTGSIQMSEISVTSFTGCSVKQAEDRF

[4] = molecular target: T4, Bombesin receptor subtype-3 (Homo sapiens) (UniProt P32247); assay: Agonist activity at human BRS3 expressed in HEK293AEQ cells after 10 mins by aequorin bioluminescence assay relative to dY-peptide; type: functional, cell-based
T4 sequence (whole entry): T3 sequence (P32247 whole entry)

[5] = Bioavailability in rat; type: ADME, organism-based; details: in vivo
[6] = Half life in rat; type: ADME, organism-based; details: in vivo
[7] = Clearance in rat; type: ADME, organism-based; details: in vivo
[8] = Ratio of drug level in brain to plasma in rat at 1 mg/kg, iv after 0.25 hr; type: ADME, organism-based; design: dose 1 mg/kg, route intravenous; details: brain and plasma, read-out: BPR
Method in brief: (§1)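 Rats received a single 1 mg/kg IV dose. Total drug concentration in brain and the brain/plasma ratio were measured at 0.25, 1 and 2 h post-dose.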

[9] = Drug level in rat brain at 1 mg/kg, iv after 0.25 hrs; type: ADME, organism-based; design: dose 1 mg/kg, route intravenous; details: read-out: Drug uptake; method in brief: as §1
[10] = Ratio of drug level in brain to plasma in rat at 1 mg/kg, iv after 1 hr; type: ADME, organism-based; design: dose 1 mg/kg, route intravenous; details: brain and plasma, read-out: BPR; method in brief: as §1
[11] = Ratio of drug level in brain to plasma in rat at 1 mg/kg, iv after 2 hrs; type: ADME, organism-based; design: dose 1 mg/kg, route intravenous; details: brain and plasma, read-out: BPR; method in brief: as §1
Rattus norvegicus [12] = assay: Antiobesity activity in deit-induced obese rat model assessed as suppression of acute food intake at 10 mg/kg, iv relative to control; type: functional
Method in brief: (§2)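 Acute food intake was measured and expressed as percent suppression versus vehicle-treated rats. Melanotan-II served as the positive control.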

Rattus norvegicus [13] = assay: Antiobesity activity in deit-induced obese rat model assessed as suppression of acute food intake at 0.3 mg/kg, iv relative to control; type: functional; method in brief: as §2
[14] = Drug level in rat brain at 1 mg/kg, iv after 1 hr; type: ADME, organism-based; design: dose 1 mg/kg, route intravenous; details: read-out: Drug uptake; method in brief: as §1
[15] = Drug level in rat brain at 1 mg/kg, iv after 2 hrs; type: ADME, organism-based; design: dose 1 mg/kg, route intravenous; details: read-out: Drug uptake; method in brief: as §1

SMILES	EC50 [1] [µM]	Activity [2] [%]	EC50 [3] [µM]	Activity [4] [%]	other results
Nc1n[nH]c2nc(N3CCCCC3)c3c(c12)CCN(CCc1ccccc1)C3	7.91	51	10	3.3	–
Nc1n[nH]c2nc(N3CCNCC3)c3c(c12)CCN(Cc1ccccc1)C3	10	31	10	0.1	–
Nc1n[nH]c2nc(N3CCCCC3)c3c(c12)CCNC3	> 10	15	> 10	0.3	–
Nc1n[nH]c2nc(N3CCCCCCC3)c3c(c12)CCN(Cc1ccccc1)C3	10	51	10	3.7	–
Nc1n[nH]c2nc(N3CCCC3)c3c(c12)CCN(Cc1ccccc1)C3	0.965	99	10	12	–
CN1CCN(c2nc3[nH]nc(N)c3c3c2CN(Cc2ccccc2)CC3)CC1	10	21	10	0.2	–
Nc1n[nH]c2nc(N3CCCCC3)c3c(c12)CCN(CC1CCCCC1)C3	10	49	10	12	–
Nc1n[nH]c2nc(N3CCCCC3)c3c(c12)CCN(Cc1cccc(C(F)(F)F)c1)C3	10	38	10	0.3	–
Cn1nc(N)c2c3c(c(N4CCCCC4)nc21)CN(Cc1ccccc1)CC3	6.06	73	10	7.6	–
CC(C)Nc1nc2[nH]nc(N)c2c2c1CN(Cc1ccccc1)CC2	7.65	55	10	1.8	–
Nc1n[nH]c2nc(N3CCCCC3)c3c(c12)CCN(Cc1ccc(F)cc1)C3	3.86	64	10	1.7	–
Nc1n[nH]c2nc(Nc3ccccc3)c3c(c12)CCN(Cc1ccccc1)C3	10	60	10	1.5	–
Nc1n[nH]c2nc(N3CCCCCC3)c3c(c12)CCN(Cc1ccccc1)C3	1.44	100	10	9	–
CC(C)CN1CCc2c(c(N3CCCCC3)nc3[nH]nc(N)c23)C1	10	61	10	10	–
Nc1n[nH]c2nc(N3CCOCC3)c3c(c12)CCN(Cc1ccccc1)C3	3.56	82	10	1.3	–
CN(C)c1nc2[nH]nc(N)c2c2c1CN(Cc1ccccc1)CC2	8.95	59	10	0.9	–
COc1ccc(CN2CCc3c(c(N4CCCCC4)nc4[nH]nc(N)c34)C2)cc1	10	8	10	0.55	–
Nc1n[nH]c2nc(NC3CCCCC3)c3c(c12)CCN(Cc1ccccc1)C3	10	50	10	1	–
CC(C)(C)CN1CCc2c(c(N3CCCCC3)nc3[nH]nc(N)c23)C1	1.06	91	10	22	–
Nc1n[nH]c2nc(N3CCCCC3)c3c(c12)CCN(C(=O)c1ccc(F)cc1)C3	> 10	–	> 10	–	–

These reach a lower EC50 [1]. Values come first.

EC50 [1] [µM]	Activity [2] [%]	EC50 [3] [µM]	Activity [4] [%]	SMILES	other results
0.212	96	0.543	78	CCC(C)(C)C(=O)Nc1n[nH]c2nc(N3CCCCC3)c3c(c12)CCN(Cc1ccccc1)C3	–
0.854	96	10	6.8	CC1CCN(c2nc3[nH]nc(N)c3c3c2CN(Cc2ccccc2)CC3)CC1	–
0.063	105	1.54	37	CC(C)(C)C(=O)Nc1n[nH]c2nc(N3CCCCC3)c3c(c12)CCN(Cc1ccccc1)C3	–
0.129	94	3.16	31	CC(=O)Nc1n[nH]c2nc(N3CCCCC3)c3c(c12)CCN(Cc1ccccc1)C3	–
0.099	102	4.76	37	CC(C)C(=O)Nc1n[nH]c2nc(N3CCCCC3)c3c(c12)CCN(Cc1ccccc1)C3	–
0.38	105	4.52	60	Nc1n[nH]c2nc(N3CCCCC3)c3c(c12)CCN(Cc1ccccc1)C3	bioavailability [5]: 5.7%; half-life [6]: 43.8 min; clearance [7]: 45 mL/min/kg; Kp at 0.25 h [8]: 4.4; concentration at 0.25 h [9]: 1210 nM; Kp at 1 h [10]: 3.2; Kp at 2 h [11]: 3.4; Activity (Rattus norvegicus [12]): 31.6%; Activity (Rattus norvegicus [13]): 43.6%; concentration at 1 h [14]: 390 nM; concentration at 2 h [15]: 140 nM
0.471	105	10	53	CCNc1n[nH]c2nc(N3CCCCC3)c3c(c12)CCN(Cc1ccccc1)C3	–
0.346	94	6.78	46	Nc1n[nH]c2nc(N3CCCCC3)c3c(c12)CCN(Cc1ccccn1)C3	–
0.413	99	0.704	61	O=C(Nc1n[nH]c2nc(N3CCCCC3)c3c(c12)CCN(Cc1ccccc1)C3)C1CCCC1	–
0.342	121	5.57	67	Nc1n[nH]c2nc(N3CCCCC3)c3c(c12)CCN(Cc1ccccc1Cl)C3	–
0.481	96	10	10	Nc1n[nH]c2nc(N3CCC(F)CC3)c3c(c12)CCN(Cc1ccccc1)C3	–
0.759	108	10	20	CC(=O)n1nc(N)c2c3c(c(N4CCCCC4)nc21)CN(Cc1ccccc1)CC3	–
0.68	94	4.15	29	CC(C)(C)CNc1n[nH]c2nc(N3CCCCC3)c3c(c12)CCN(Cc1ccccc1)C3	–
0.123	103	3.47	19	CCC(=O)Nc1n[nH]c2nc(N3CCCCC3)c3c(c12)CCN(Cc1ccccc1)C3	–
0.433	93	1.23	52	CC(C)(C)CC(=O)Nc1n[nH]c2nc(N3CCCCC3)c3c(c12)CCN(Cc1ccccc1)C3	–
0.402	94	10	1.6	Nc1n[nH]c2nc(N3CCCCC3)c3c(c12)CCN(Cc1ccc2c(c1)OCO2)C3	–

From ChEMBL document CHEMBL1157936, “Synthesis of 7-benzyl-5-(piperidin-1-yl)-6,7,8,9-tetrahydro-3H-pyrazolo[3,4-c][2,7]naphthyridin-1-ylamine and its analogs as bombesin receptor subtype-3 agonists” (Bioorg Med Chem Lett, 2010)
